{
  "source": "ChEMBL document CHEMBL5107970",
  "about": "“Synthesis of a fluorinated pyronin that enables blue light to rapidly depolarize mitochondria” (RSC Med Chem, 2022)",
  "key": {"HeLa [1]": {"system": "HeLa", "assay": "Induction of reactive oxygen species generation in human HeLa cells assessed as increase in ROS level at 20 uM incubated for 1 hr in presence of dihydroethidium by confocal microscopy", "format": "functional, cell-based", "method_in_brief": "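HeLa cells were seeded at 20,000 per well in chambered coverslips and grown 16 h before treatment at 37 °C. Dihydroethidium (5 µM) was then added for 1 h, and cells were washed twice with complete medium. Confocal imaging followed. Ethidium signal was quantified as mean fluorescence in regions of interest drawn around nuclei.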"}, "[2]": {"assay": "Drug distribution in human HeLa cells assessed as fluorescence in mitochondria at 10 uM incubated for 1 to 3 hrs by MitoTracker Deep Red staining based confocal laser scanning microscopy", "format": "ADME", "details": "time 1-3 hrs", "method_in_brief": "(§1)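 HeLa cells seeded 20,000/well on chambered coverslips and grown 24 h. Compound diluted 1,000-fold from DMSO stock into complete medium (0.1% DMSO) and given at 37 °C, then co-imaged with MitoTracker Deep Red or LysoTracker Red. Live-cell confocal imaging with 63X oil objective, without washing.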"}, "[3]": {"assay": "Cytotoxicity against human HeLa cells assessed as reduction in cell viability incubated for 48 hrs by flow cytometry", "format": "toxicity, cell-based"}, "[4]": {"assay": "Stability of compound in ethanol at 5 uM incubated for 1 hrs by fluorescence spectroscopy", "format": "physicochemical"}, "[5]": {"assay": "Cytotoxicity against human Jurkat cells assessed as reduction in cell viability incubated for 48 hrs by flow cytometry", "format": "toxicity, cell-based"}, "[6]": {"assay": "Stability in human Jurkat lymphocytes assessed as half life in mitochondria at 10 uM incubated for 1 hrs by flow cytometry", "format": "ADME"}, "HeLa [7]": {"system": "HeLa", "assay": "Induction of mitochondrial membrane potential depolarization in human HeLa cells assessed as fluorescence in nucleoli at 10 uM incubated for 60 mins followed by blue-light irradiation for 60 sec by MitoTracker Deep Red staining based confocal laser scanning microscopy", "format": "functional, cell-based", "details": "time 61.0 min", "method_in_brief": "(§2)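 Live HeLa cells seeded 20,000/well and grown 24 h, then loaded with probe 10 μM for 1 h at 37 °C (0.1% DMSO). Then either irradiated at 488 nm for 60 s or given CCCP 10 μM for 5 min. Unwashed cells imaged by confocal (Ex. 488 nm, Em. 500–600 nm) and DIC.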"}, "Albumin": {"biological_target": "Albumin (Bos taurus, UniProt P02769)", "sequence (P02769 whole entry)": "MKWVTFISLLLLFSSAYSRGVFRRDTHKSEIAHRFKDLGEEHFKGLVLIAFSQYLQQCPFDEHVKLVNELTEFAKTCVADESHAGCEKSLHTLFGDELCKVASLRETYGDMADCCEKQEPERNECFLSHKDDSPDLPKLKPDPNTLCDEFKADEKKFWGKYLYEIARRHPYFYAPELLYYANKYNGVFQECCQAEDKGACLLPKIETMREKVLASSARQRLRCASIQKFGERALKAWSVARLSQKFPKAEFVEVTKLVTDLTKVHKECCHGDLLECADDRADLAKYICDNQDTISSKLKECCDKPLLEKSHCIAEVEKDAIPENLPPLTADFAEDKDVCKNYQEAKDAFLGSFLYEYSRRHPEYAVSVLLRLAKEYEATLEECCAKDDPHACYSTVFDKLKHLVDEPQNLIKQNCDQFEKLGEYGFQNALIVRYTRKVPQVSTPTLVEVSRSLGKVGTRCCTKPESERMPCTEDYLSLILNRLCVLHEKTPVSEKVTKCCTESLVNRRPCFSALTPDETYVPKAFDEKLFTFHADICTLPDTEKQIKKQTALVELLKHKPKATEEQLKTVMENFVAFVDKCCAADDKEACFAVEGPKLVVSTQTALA", "assay": "Stability of the compound assessed as bovine serum albumin mediated drug degradation at 10 uM incubated for 1 hrs followed by blue-light irradiation for 10 mins by fluorescence spectroscopy", "format": "ADME", "details": "cattle, 1.167 h, time 70 min"}, "[8]": {"assay": "Drug distribution in human HeLa cells assessed as fluorescence in mitochondria at 2 uM incubated for 1 hrs by confocal laser scanning microscopy", "format": "ADME"}, "HeLa [9]": {"system": "HeLa", "assay": "Induction of mitochondrial membrane potential depolarization in human HeLa cells assessed as fluorescence in nucleoli at 10 uM preincubated for 60 mins followed by CCCP treatment and measured after 5 mins by MitoTracker Deep Red and LysoTracker red staining based confocal laser scanning microscopy", "format": "functional, cell-based", "details": "time 65.0 min", "method_in_brief": "as §2"}, "HeLa [10]": {"system": "HeLa", "assay": "Induction of reactive oxygen species generation in human HeLa cells assessed as fold increase in ROS level by measuring nuclear fluorescence at 2 uM incubated for 60 mins followed by blue-light irradiation for 1 mins in presence of dihydroethidium by confocal microscopy", "format": "functional", "details": "time 61 min, 1.017 h", "method_in_brief": "(§3)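 HeLa cells seeded 20,000/well and grown 16 h. Pyronin 2 μM for 1 h at 37 °C, then DHE 5 μM for 1 h, then two washes with complete medium. Irradiation was 488 nm laser scanning at 25% power. ROIs drawn around nuclei to give mean ethidium fluorescence. Antimycin A 20 μM served as positive control; DHE-only cells were irradiated 1 or 2 min.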"}, "HeLa [11]": {"system": "HeLa", "assay": "Induction of mitochondrial membrane potential depolarization in human HeLa cells assessed as diffuse fluorescence from mitochondria to cytoplasm and nucleus at 10 uM incubated for 1 hrs in presence of blue-light irradiation by MitoTracker Deep red and LysoTracker red staining based confocal laser scanning microscopy", "format": "functional, cell-based", "method_in_brief": "as §2"}, "HeLa [12]": {"system": "HeLa", "assay": "Induction of reactive oxygen species generation in human HeLa cells assessed as fold increase in ROS level by measuring nuclear fluorescence at 2 uM incubated for 60 mins followed by blue-light irradiation for 2 mins by confocal microscopy", "format": "functional", "details": "time 62 min, 1.033 h", "method_in_brief": "as §3"}, "[13]": {"assay": "Stability of the compound assessed as bovine serum albumin mediated drug degradation at 10 uM incubated for 1 hrs by fluorescence spectroscopy", "format": "ADME", "details": "cattle"}, "HeLa [14]": {"system": "HeLa", "assay": "Induction of reactive oxygen species generation in human HeLa cells assessed as increase in ROS level at 2 uM incubated for 1 hr in presence of dihydroethidium by confocal microscopy", "format": "functional, cell-based", "method_in_brief": "as §3"}, "[15]": {"assay": "Drug distribution in human HeLa cells assessed as fluorescence in lysosome at 10 uM incubated for 1 to 3 hrs by LysoTracker red staining based confocal laser scanning microscopy", "format": "ADME, cell-based", "details": "time 1-3 hrs", "method_in_brief": "as §1"}},
  "note": "Active and inactive are the calls of the source. No cut-off for these calls is given here.",
  "data": [
    {"smiles": "CCCCCC[C@H]1C(=O)O[C@H](C)[C@H](NC(=O)c2cccc(NC=O)c2O)C(=O)O[C@@H](C)[C@@H]1OC(=O)CC(C)C", "values": [
      {"measurement": "Activity", "setting": "HeLa [1]", "value": "Active"}
    ]},
    {"smiles": "O=C([O-])C(F)(F)F.c1cc(=[N+]2CCC2)cc2oc3cc(N4CCC4)ccc3cc1-2", "values": [
      {"measurement": "Drug uptake", "setting": "[2]", "value": "Active"},
      {"measurement": "IC50 at 48 h", "setting": "[3]", "value": 3, "unit": "µM"},
      {"measurement": "Stability", "setting": "[4]", "value": "Stable"},
      {"measurement": "IC50 at 48 h", "setting": "[5]", "value": 0.2, "unit": "µM"},
      {"measurement": "half-life at 10 µM", "setting": "[6]", "value": 30, "unit": "min"}
    ]},
    {"smiles": "COC(=O)c1ccccc1-c1c2ccc(=N)cc-2oc2cc(N)ccc12.Cl", "note": "[RHODAMINE123]", "values": [
      {"measurement": "half-life at 10 µM", "setting": "[6]", "value": "> 1000", "unit": "min"}
    ]},
    {"smiles": "CCN(CC)c1cc2oc3cc(N(CC)CC)c(F)cc3c(=O)c2cc1F", "values": [
      {"measurement": "IC50 at 48 h", "setting": "[3]", "value": 51, "unit": "µM"},
      {"measurement": "IC50 at 48 h", "setting": "[5]", "value": 17, "unit": "µM"},
      {"measurement": "half-life at 10 µM", "setting": "[6]", "value": 5, "unit": "min"}
    ]},
    {"smiles": "CCN(CC)c1cc2oc3cc(=[N+](CC)CC)c(F)cc-3cc2cc1F.O=C([O-])C(F)(F)F", "values": [
      {"measurement": "Activity", "setting": "HeLa [7]", "value": "Active"},
      {"measurement": "Stability", "setting": "Albumin", "value": "Unstable"},
      {"measurement": "Activity", "setting": "[8]", "value": "Active"},
      {"measurement": "Activity", "setting": "HeLa [9]", "value": "Active"},
      {"measurement": "Drug uptake", "setting": "[2]", "value": "Active"},
      {"measurement": "fold change (FC)", "setting": "HeLa [10]", "value": 1.5},
      {"measurement": "Activity", "setting": "HeLa [11]", "value": "Active"},
      {"measurement": "IC50 at 48 h", "setting": "[3]", "value": 9, "unit": "µM"},
      {"measurement": "fold change (FC)", "setting": "HeLa [12]", "value": 2.7},
      {"measurement": "Stability", "setting": "[4]", "value": "Stable"},
      {"measurement": "IC50 at 48 h", "setting": "[5]", "value": 1, "unit": "µM"},
      {"measurement": "half-life at 10 µM", "setting": "[6]", "value": 12, "unit": "min"},
      {"measurement": "Stability", "setting": "[13]", "value": "Unstable"},
      {"measurement": "Activity", "setting": "HeLa [14]", "value": "Active"}
    ]},
    {"smiles": "Fc1cc2cc3cc(F)c(=[N+]4CCC4)cc-3oc2cc1N1CCC1.O=C([O-])C(F)(F)F", "values": [
      {"measurement": "IC50 at 48 h", "setting": "[3]", "value": 15, "unit": "µM"},
      {"measurement": "Stability", "setting": "[4]", "value": "Stable"},
      {"measurement": "IC50 at 48 h", "setting": "[5]", "value": 0.9, "unit": "µM"},
      {"measurement": "half-life at 10 µM", "setting": "[6]", "value": 15, "unit": "min"}
    ]},
    {"smiles": "CCNc1c2cc(F)c(=[N+](CC)CC)cc-2oc2cc(N(CC)CC)c(F)cc12.O=C([O-])C(F)(F)F", "values": [
      {"measurement": "Drug uptake", "setting": "[2]", "value": "Active"},
      {"measurement": "IC50 at 48 h", "setting": "[3]", "value": 3, "unit": "µM"},
      {"measurement": "IC50 at 48 h", "setting": "[5]", "value": 0.8, "unit": "µM"},
      {"measurement": "half-life at 10 µM", "setting": "[6]", "value": 60, "unit": "min"},
      {"measurement": "Drug uptake", "setting": "[15]", "value": "Active"}
    ]},
    {"smiles": "CCN(CC)c1ccc2cc3ccc(N(CC)CC)cc3[o+]c2c1.[Cl-]", "values": [
      {"measurement": "Activity", "setting": "[8]", "value": "Active"},
      {"measurement": "IC50 at 48 h", "setting": "[3]", "value": 2, "unit": "µM"},
      {"measurement": "Stability", "setting": "[4]", "value": "Stable"},
      {"measurement": "IC50 at 48 h", "setting": "[5]", "value": 0.1, "unit": "µM"},
      {"measurement": "half-life at 10 µM", "setting": "[6]", "value": 6, "unit": "min"},
      {"measurement": "Activity", "setting": "HeLa [14]", "value": "Active"}
    ]}
  ]
}
